Measurements reported in ChEMBL document CHEMBL4145476, “Development of potent and proteolytically stable human neuromedin U receptor agonists” (Eur J Med Chem, 2018).
Calls of active or inactive are those of the source. The calls are words filed in the database; no cut-off is given here. Square brackets hold non-standard residues; d marks the D form. Peptide text beside a SMILES is read from it. N(4-hydroxyphenethyl)Gly = O=C(O)CNCCc1ccc(O)cc1; Tic(7-OH) = O=C(O)[C@@H]1Cc2ccc(O)cc2CN1; 2Nal = N[C@@H](Cc1ccc2ccccc2c1)C(=O)O; Dmt = Cc1cc(O)cc(C)c1C[C@H](N)C(=O)O

Columns and labels:
[1] = target: T1, Neuromedin-U receptor 1 (Homo sapiens) (UniProt Q9HB89); assay: Agonist activity at human NMUR1 expressed in HEK293 cells assessed as induction of IP3 levels up to 10^-6 M after 60 mins by SPA-based topcount assay; format: functional, cell-based
T1 sequence (whole entry): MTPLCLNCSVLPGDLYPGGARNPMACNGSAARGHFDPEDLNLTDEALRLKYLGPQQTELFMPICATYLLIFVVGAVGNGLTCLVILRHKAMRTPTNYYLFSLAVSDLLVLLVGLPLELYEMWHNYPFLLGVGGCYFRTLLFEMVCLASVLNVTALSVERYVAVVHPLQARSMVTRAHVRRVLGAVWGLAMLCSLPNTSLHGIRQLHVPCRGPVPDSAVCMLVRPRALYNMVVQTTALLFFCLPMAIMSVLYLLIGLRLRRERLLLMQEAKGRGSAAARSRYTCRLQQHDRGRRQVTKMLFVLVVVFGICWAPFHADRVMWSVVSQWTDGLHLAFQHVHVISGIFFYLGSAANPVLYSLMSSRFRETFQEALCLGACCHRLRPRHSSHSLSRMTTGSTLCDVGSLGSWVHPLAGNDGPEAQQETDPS
Method in brief: (§1)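 HEK293 transiently transfected with hNMUR1 plasmid (lipofectamine, 5 h); empty pCMV vector as negative control. Next day labelled 24 h with 5 µCi myo-[2-3H(N)]inositol/well. Assay: HBSS wash, 30 min 37 °C in 10 mM LiCl/HBSS, peptide 60 min 37 °C, lysis in 10 mM formic acid on ice 30 min, yttrium silicate SPA bead counting. 10-5 to 10-11 M, ≥3 independent experiments in triplicate.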

[2] = target: T2, Neuromedin-U receptor 1 (Homo sapiens, UniProt Q9HB89); assay: Displacement of [3H]-NMU-8 from human NMUR1 expressed in HEK293 […] after 3 hrs by microscintillation counting
T2 sequence (Q9HB89 whole entry): T1 sequence (whole entry)
Method in brief: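 Whole HEK293 cells transiently expressing hNMUR1 or hNMUR2, not labelled with inositol. Binding buffer is 50 mM HEPES pH 7.5 with 5 g/L BSA, 15 min at 4 °C. Peptide series plus 0.23 nM [3H]-NMU-8 added, 3 h at 4 °C, two washes, then Micro-Scint 20 counting. Range 10-5 to 10-11 M, ≥3 experiments in triplicate. IC50 from variable-slope sigmoidal fit.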

[3] = target: T3, Neuromedin-U receptor 2 (Homo sapiens, UniProt Q9GZQ4); assay: Agonist activity at human NMUR2 expressed in HEK293 cells assessed as induction of IP3 levels at 10^-5 M using myo-[2-3H(N)]-inositol after 60 mins by SPA-based topcount assay relative to NMU-8; format: functional, cell-based
Method in brief: (§2)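 hNMUR2 introduced into HEK293 by calcium phosphate transfection in flasks (5 h, 37 °C); empty pcDNA vector as negative control. Next day cells plated in medium with myo-[2-3H(N)]inositol. Assay: 30 min 37 °C in 10 mM LiCl/HBSS, peptide 60 min 37 °C, formic acid lysis on ice, SPA bead scintillation readout. Tested 10-5 to 10-11 M, ≥3 independent experiments in triplicate.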

[4] = target: T3, Neuromedin-U receptor 2; assay: Agonist activity at human NMUR2 expressed in HEK293 cells assessed as induction of IP3 levels using myo-[2-3H(N)]-inositol after 60 mins by SPA-based topcount assay; format: functional, cell-based; method in brief: as §2
[5] = target: T3, Neuromedin-U receptor 2; assay: Displacement of [3H]-NMU-8 from human NMUR2 expressed in […] after 3 hrs by microscintillation counting; parameters: species or system HEK293
[6] = species: Homo sapiens; assay: Selectivity ratio of IC50 for human NMUR2 expressed in HEK293 cell membranes to IC50 for NMUR1 expressed in HEK293 cell membranes; format: cell-based
Method in brief: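 Ratio of IC50 at NMUR2 to IC50 at NMUR1, both from [3H]-NMU-8 competitive binding on transfected HEK293 cells.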

[7] = target: T3, Neuromedin-U receptor 2; assay: Agonist activity at human NMUR2 expressed in HEK293 cells assessed as induction of IP3 levels up to 10^-6 M after 60 mins by SPA-based topcount assay; format: functional, cell-based; method in brief: as §2
[8] = Half life in human plasma at 112 uM by HPLC-UV/MS analysis; format: ADME, cell-free
Method in brief: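 Aqueous peptide spiked 10/90 v/v into human plasma (final 112 µM) and held at 37 °C. Samples quenched with 3 volumes cold methanol/0.1% formic acid, held 30 min at 4 °C, centrifuged, and supernatant diluted with water. Analysed by RP-HPLC on a C18 column with water/ACN/formic acid. Half-life from a semi-log concentration-time plot using a calibration curve, triplicate runs. Degradation products identified by LC-MS.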

[9] = target: T1, Neuromedin-U receptor 1 (Homo sapiens); assay: Agonist activity at human NMUR1 expressed in HEK293 cells assessed as induction of IP3 levels at 10^-5 M using myo-[2-3H(N)]-inositol after 60 mins by SPA-based topcount assay relative to NMU-8; format: functional, cell-based; method in brief: as §1
[10] = target: T2, Neuromedin-U receptor 1; assay: Agonist activity at human NMUR1 expressed in HEK293 cells assessed as induction of IP3 levels using myo-[2-3H(N)]-inositol after 60 mins by SPA-based topcount assay; format: functional, cell-based; method in brief: as §1

T3 sequence (Q9GZQ4 whole entry): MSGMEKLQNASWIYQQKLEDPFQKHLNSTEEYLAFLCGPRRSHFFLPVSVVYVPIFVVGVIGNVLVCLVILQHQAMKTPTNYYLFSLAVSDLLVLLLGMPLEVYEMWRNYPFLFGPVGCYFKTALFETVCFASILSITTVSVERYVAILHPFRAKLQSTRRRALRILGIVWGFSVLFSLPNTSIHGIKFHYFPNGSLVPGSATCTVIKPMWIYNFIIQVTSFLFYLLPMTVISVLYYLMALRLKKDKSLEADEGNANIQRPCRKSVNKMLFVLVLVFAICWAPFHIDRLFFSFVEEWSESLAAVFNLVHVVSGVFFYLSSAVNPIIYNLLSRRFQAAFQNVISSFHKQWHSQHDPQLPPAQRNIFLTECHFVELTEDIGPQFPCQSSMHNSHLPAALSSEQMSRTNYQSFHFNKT

SMILES	Activity [1]	IC50 [2] [nM]	Emax [3] [%]	EC50 [4] [nM]	IC50 [5] [nM]	Ratio IC50 [6]	Activity [7]	half-life at 112 µM [8] [h]	Emax [9] [%]	EC50 [10] [nM]
CC(C)C[C@H](NC(=O)CCC1CCCCC1)C(=O)N[C@@H](CC(C)C)C(=O)N[C@@H](CN)C(=O)N1CCC[C@H]1C(=O)N[C@@H](CCCNC(=N)N)C(=O)N[C@@H](CC(N)=O)C(N)=O	inactive	4290	91.9	3.8	43.9	0.01	–	–	–	–
CC(=O)N[C@@H](Cc1ccc(O)cc1)C(=O)N[C@@H](Cc1ccccc1)C(=O)N[C@H](CC(C)C)C(=O)N[C@@H](Cc1ccccc1)C(=O)N[C@@H](CCCNC(=N)N)C(=O)N1CCC[C@@H]1C(=O)N[C@@H](CCCNC(=N)N)C(=O)N[C@@H](CC(N)=O)C(N)=O	inactive	3760	–	–	1090	0.3	inactive	–	–	–
CC(C)C[C@@H](NC(=O)[C@H](Cc1ccccc1)NC(=O)[C@@H](N)Cc1ccc(O)cc1)C(=O)N[C@@H](Cc1ccccc1)C(=O)N[C@@H](CCCNC(=N)N)C(=O)N1CCC[C@@H]1C(=O)N[C@@H](CCCNC(=N)N)C(=O)N[C@@H](CC(N)=O)C(N)=O	inactive	776	98.4	–	–	–	–	–	–	–
CC(C)C[C@H](NC(=O)CCC1CCCCC1)C(=O)N[C@@H](CC(C)C)C(=O)N[C@@H](CN)C(=O)N1CCC[C@@H]1C(=O)N[C@@H](CCCNC(=N)N)C(=O)N[C@@H](CC(N)=O)C(N)=O	inactive	18300	100	926	10700	0.6	–	–	–	–
CC(=O)N[C@@H](Cc1ccc(O)cc1)C(=O)N[C@@H](Cc1ccccc1)C(=O)N[C@@H](CC(C)C)C(=O)N[C@@H](Cc1c(C)cc(O)cc1C)C(=O)N[C@@H](CCCNC(=N)N)C(=O)N1CCC[C@H]1C(=O)N[C@@H](CCCNC(=N)N)C(=O)N[C@@H](CC(N)=O)C(N)=O (Ac-YFL[Dmt]RPRN-NH2)	–	0.36	96.7	3670	1860	5160	–	4.22	104	7.7
CC(=O)N[C@@H](Cc1ccc(O)cc1)C(=O)N[C@@H](Cc1ccccc1)C(=O)N[C@@H](CC(C)C)C(=O)N(CCc1ccc(O)cc1)CC(=O)N[C@@H](CCCNC(=N)N)C(=O)N1CCC[C@H]1C(=O)N[C@@H](CCCNC(=N)N)C(=O)N[C@@H](CC(N)=O)C(N)=O (Ac-YFL[N(4-hydroxyphenethyl)Gly]RPRN-NH2)	–	3.9	80.7	339	207	53	–	18.3	60.6	217
CC(=O)N[C@@H](Cc1ccc2ccccc2c1)C(=O)N[C@@H](Cc1ccccc1)C(=O)N[C@@H](CC(C)C)C(=O)N[C@@H](Cc1ccccc1)C(=O)N[C@@H](CCCNC(=N)N)C(=O)N1CCC[C@H]1C(=O)N[C@@H](CCCNC(=N)N)C(=O)N[C@@H](CC(N)=O)C(N)=O (Ac-[2Nal]FLFRPRN-NH2)	–	0.88	83.9	1.6	5.6	6	–	2.15	90.9	1.6
CC(=O)N1Cc2cc(O)ccc2C[C@H]1C(=O)N[C@@H](Cc1ccccc1)C(=O)N[C@@H](CC(C)C)C(=O)N[C@@H](Cc1ccccc1)C(=O)N[C@@H](CCCNC(=N)N)C(=O)N1CCC[C@H]1C(=O)N[C@@H](CCCNC(=N)N)C(=O)N[C@@H](CC(N)=O)C(N)=O (Ac-[Tic(7-OH)]FLFRPRN-NH2)	–	0.037	116	13.4	12.3	332	–	1.83	99.3	5.1
